The values that follow come from article PMC4980657 (Journal of medicinal chemistry, 2015).

What is called pKi is −log10 of the Ki, conventionally taken in molar units.

For test [1], the system named is PCP binding site of the NMDA receptor. The settings on record: mean from two experiments, rat brain membranes; for inhibition (%) of [3H]TCP binding: test ligand at 1.0 μM. The gist of the method: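 Outsourced to a contract lab using rat brain membrane suspensions and [3H]TCP as radioligand. Test ligands were first screened at 1 μM for percent inhibition of [3H]TCP binding. […] Values are the mean of two experiments.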

The target of test [2] is PCP binding site of the NMDA receptor. The settings on record: rat brain membranes, cited from earlier work; for pKi: read-out: [3H]TCP Ki; for inhibition (%) of [3H]TCP binding: test ligand at 1.0 μM.
The target is the same in test [3]. The settings on record: read-out: Ki vs [3H]1; cited from earlier work.

pKi: −log10 of the molar value. Read-outs that look alike come from different tables or passages of the source.

On to `CN(C(=N)Nc1cc(SCF)ccc1Cl)c1cccc(C(F)(F)F)c1` [compound 46, 3-(2-Chloro-5-(fluoromethylthio)phenyl)-1-methyl-1-(3-(trifluoromethyl)phenyl)guanidine], for which the “inhibition (%) of [3H]TCP binding” value in test [1] turned out to be 57.5%.
On to `CN(C(N)=Nc1cccc2ccccc12)c1cccc(I)c1` [compound 3, reference compound], for which, in test [2], the negative logarithm of the Ki (pKi) is 7.50 and the “inhibition (%) of [3H]TCP binding” value is 106%.
As for `CN(C(=N)Nc1cccc2ccccc12)c1cccc(C(F)(F)F)c1` [compound 7, 1-Methyl-3-(naphthalen-1-yl)-1-(3-(trifluoromethyl)phenyl)guanidine], the pKi in test [3] was 8.57. Besides, in test [2], the pKi was 7.74 and the “inhibition (%) of [3H]TCP binding” value is recorded as 107%.
As to `CN(C(=N)Nc1cccc2ccccc12)c1cc(C(F)(F)F)ccc1F` [compound 13, 1-(6-fluoro-3-(trifluoromethyl)phenyl)-1-methyl-3-(naphthalen-1-yl)guanidine], the pKi in test [1] (read-out: [3H]TCP Ki) was 7.89. The “inhibition (%) of [3H]TCP binding” value in test [1] is 91.0%.
